Bioassay records as filed in PubChem BioAssay.
TCR-CD3 inh – inhibitors of human TCR-CD3 interaction | TAMRA-labeled TCR probe fluorescence, biochemical | inhibition, % at 9.4 µM | 0.37% of 360,000 active;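 note: recombinant mutant TCR 2C K166C tagged with TAMRA read by polarization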
HTRA1 inhibitor – inhibitors of human serine peptidase HTRA1 | Q92743 | recombinant HTRA1, FP-rhodamine activity-based probe, fluorescence polarization | inhibition, % at 5.96 µM | 0.5% of 340,000 active; in the data active = inhibition above about 36%
mABHD4 FP – inhibitors of mouse ABHD4. inhibition, % at 8.92 µM. 0.54% of 370,000 active. purified mABHD4, FP-Rh probe fluorescence polarization;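 active = inhibition exceeding the mean over every tested compound plus 3 SD, cut at about 30% in these data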
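System: mouse ABHD4 enzyme, wild type / Medium: HEPES pH 7.0, NaCl, Pluronic buffer / Reagent: FP-Rh activity-based fluorescent probe / Control set: S159A mutant high control, sample median low control / Detection: fluorescence polarization with parallel and perpendicular emission, 525/598 nm / Schedule: 45 min + 60 min at 25 °C / Compound dosing: 8.92 µM, single dose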
PRMT1 inh – PRMT1 (human) inhibition, primary screen. 1.3% of 370,000 active. AID 652257. inhibition, % at 2.79 µM. recombinant PRMT1, activity-based probe fluorescence polarization;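 active = inhibition above about 21% made by adding two undisclosed values, limit read from the data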
SIAE primary – blocks human sialic acid acetylesterase. Q9HAT2. SIAE FP-Rh probe binding, fluorescence polarization. inhibition, % at 9.66 µM. 0.69% of 370,000 active. AID 1053197;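 active = inhibition above a cutoff: mean of compounds within the control limits plus 3 SD of those, cut at about 17% in these data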
Target sequence (Q9HAT2 whole entry, looked up): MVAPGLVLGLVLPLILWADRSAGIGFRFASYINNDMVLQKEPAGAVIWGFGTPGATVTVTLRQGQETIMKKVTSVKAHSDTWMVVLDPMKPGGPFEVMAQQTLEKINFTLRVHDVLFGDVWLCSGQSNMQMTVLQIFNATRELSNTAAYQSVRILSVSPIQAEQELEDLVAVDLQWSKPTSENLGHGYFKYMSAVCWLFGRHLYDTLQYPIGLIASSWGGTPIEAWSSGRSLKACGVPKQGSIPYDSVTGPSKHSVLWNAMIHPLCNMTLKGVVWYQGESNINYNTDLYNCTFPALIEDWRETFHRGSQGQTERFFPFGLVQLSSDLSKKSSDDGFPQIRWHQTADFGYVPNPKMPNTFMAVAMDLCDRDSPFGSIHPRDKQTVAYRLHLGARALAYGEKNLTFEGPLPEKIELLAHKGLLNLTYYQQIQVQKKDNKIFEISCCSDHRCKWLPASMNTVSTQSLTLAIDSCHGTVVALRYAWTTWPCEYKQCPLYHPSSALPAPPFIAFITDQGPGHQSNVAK
BSA TAMRA ctr – counter-screen for TCR-CD3 interaction inhibitors: BSA probe | shares compounds with TCR-CD3 inh | TAMRA-labeled BSA probe fluorescence counterscreen | inhibition, % at 9.4 µM | 10% of 1,200 active; in the data active = inhibition above about 23%
TCR-CD3 inh conf – TCR-CD3 interaction inhibition, confirmation; shares compounds with TCR-CD3 inh; TAMRA-labeled TCR probe fluorescence binding assay; inhibition, % at 9.4 µM; 48% of 1,200 active
A number is an active result. An excerpt weighted towards active compounds, which were near 2.5% of everything screened. Cut-off read from the data, not from the text of the source, unless noted: active = inhibition above about 19%; inactive = the rest.

For CCOC(=O)C1CCN(CC(O)COCc2cccs2)CC1 (stereo not given) the results were TCR-CD3 inh 22.9, HTRA1 inhibitor inactive, mABHD4 FP inactive, PRMT1 inh inactive, SIAE primary inactive, BSA TAMRA ctr inactive and TCR-CD3 inh conf inactive.
Screening COc1cc2c(cc1OC)C(Nc1ccccc1)=NC(C)(C)C2 returned TCR-CD3 inh inactive, HTRA1 inhibitor inactive, mABHD4 FP inactive, PRMT1 inh inactive and SIAE primary inactive.
`CN(C)S(=O)(=O)c1cccc(NC(=O)COC(=O)c2cccc(S(=O)(=O)N3CCc4ccccc4C3)c2)c1` gave TCR-CD3 inh 42, HTRA1 inhibitor inactive, mABHD4 FP inactive, PRMT1 inh inactive, SIAE primary inactive, BSA TAMRA ctr 26 and TCR-CD3 inh conf 54.
Screening CC1(C)CC2CC(C)(CN2S(=O)(=O)c2ccc(C(=O)Nc3ccc(S(=O)(=O)N4CCOCC4)cc3)cc2)C1 (stereo not given) returned TCR-CD3 inh 40.6, HTRA1 inhibitor inactive, mABHD4 FP inactive, PRMT1 inh inactive, SIAE primary inactive, BSA TAMRA ctr 23.0 and TCR-CD3 inh conf 56.2.
Screening COc1ccc(NC(=S)Nc2cc(C)[nH]n2)cc1Cl returned TCR-CD3 inh inactive, HTRA1 inhibitor inactive, mABHD4 FP inactive, PRMT1 inh inactive and SIAE primary inactive.
Screening CN1C(=O)CC(Sc2ccccc2C(=O)O)C1=O (stereo not given) returned TCR-CD3 inh inactive, HTRA1 inhibitor inactive, mABHD4 FP inactive, PRMT1 inh inactive and SIAE primary inactive.
COc1ccccc1-c1cccc([C@@H]2C[C@H]3[C@H](CON3C)CN2Cc2ccccc2)c1 was read as TCR-CD3 inh inactive, HTRA1 inhibitor inactive, mABHD4 FP inactive, PRMT1 inh inactive and SIAE primary inactive.
Cc1ccc(C(=O)NNC(=O)c2ccc3ccccc3c2O)cc1 was read as TCR-CD3 inh 43, HTRA1 inhibitor inactive, mABHD4 FP inactive, PRMT1 inh inactive, SIAE primary inactive, BSA TAMRA ctr inactive and TCR-CD3 inh conf 34.
For O=C(NNc1c2ccccc2nc2ccccc12)c1ccccc1Cl the results were TCR-CD3 inh inactive, HTRA1 inhibitor inactive, mABHD4 FP inactive, PRMT1 inh inactive and SIAE primary inactive.
Screening N#CCC(=O)Nc1ccc(C(=O)OC(C(=O)Nc2cc(C(F)(F)F)ccc2Cl)c2ccccc2)cc1 (stereo not given) returned TCR-CD3 inh 47, HTRA1 inhibitor inactive, mABHD4 FP inactive, PRMT1 inh inactive, SIAE primary inactive, BSA TAMRA ctr inactive and TCR-CD3 inh conf 34.
O=C(NNC(=O)c1cc(Cl)ccc1O)c1cccc(S(=O)(=O)N2CCOCC2)c1 was read as TCR-CD3 inh 43.2, HTRA1 inhibitor inactive, mABHD4 FP inactive, PRMT1 inh inactive, SIAE primary inactive, BSA TAMRA ctr inactive and TCR-CD3 inh conf 31.3.
COc1ccccc1OCc1ccc(C(=O)Nc2ccncc2)o1 was read as TCR-CD3 inh 31.6, HTRA1 inhibitor inactive, mABHD4 FP inactive, PRMT1 inh inactive, SIAE primary inactive, BSA TAMRA ctr inactive and TCR-CD3 inh conf inactive.
Cc1onc(-c2c(F)cccc2Cl)c1C(=O)OCC(=O)Nc1cccc(S(=O)(=O)N(C)C)c1 was read as TCR-CD3 inh inactive, HTRA1 inhibitor inactive, mABHD4 FP inactive, PRMT1 inh inactive and SIAE primary inactive.
Cc1cc(C(=O)C(C)OC(=O)c2ccc(NC(=O)CC#N)cc2)c(C)n1-c1ccc(OC(F)F)cc1 (stereo not given) was read as TCR-CD3 inh 24.2, HTRA1 inhibitor inactive, mABHD4 FP inactive, PRMT1 inh inactive, SIAE primary inactive, BSA TAMRA ctr inactive and TCR-CD3 inh conf inactive.
COc1ccc(NC(=S)NC(NC(=O)/C=C/c2ccccc2)C(Cl)(Cl)Cl)cc1 (stereo not given) was read as TCR-CD3 inh inactive, HTRA1 inhibitor inactive, mABHD4 FP inactive, PRMT1 inh inactive and SIAE primary inactive.
Screening Cc1ccc(S(=O)(=O)N(C)c2ccc(OCC(=O)Nc3nc4ccccc4s3)cc2)cc1 returned TCR-CD3 inh 20.7, HTRA1 inhibitor inactive, mABHD4 FP inactive, PRMT1 inh inactive, SIAE primary inactive, BSA TAMRA ctr inactive and TCR-CD3 inh conf inactive.
`O=C(NNC(=O)C1COc2ccccc2O1)c1ccccc1O` (stereo not given) gave TCR-CD3 inh 29, HTRA1 inhibitor inactive, mABHD4 FP inactive, PRMT1 inh inactive, SIAE primary inactive, BSA TAMRA ctr inactive and TCR-CD3 inh conf 25.
For Cc1cc(Br)cc(/C=N/NC(=O)c2ccc3c(c2)OCO3)c1O the results were TCR-CD3 inh 29.2, HTRA1 inhibitor inactive, mABHD4 FP inactive, PRMT1 inh inactive, SIAE primary inactive, BSA TAMRA ctr inactive and TCR-CD3 inh conf 33.9.
